What was measured:
[1] = system: Thoracic aorta; experiment: Vasorelaxing activity in Wistar rat endothelium-intact thoracic aorta ring assessed as reduction in 30 mM KCl-induced contraction at 300 uM after 15 mins relative to DMSO; conditions: 0.25 h
[2] = system: Thoracic aorta; experiment: Vasorelaxing activity in Wistar rat endothelium-intact thoracic aorta ring assessed as reduction in 30 mM KCl-induced contraction after 15 mins; conditions: 0.25 h
[3] = system: Trachea; experiment: Tracheorelaxant activity in Wistar rat trachea tonus assessed as reduction in 30 mM KCl-induced contraction at 100 uM after 15 mins relative to control; type: functional; conditions: 0.25 h
Procedure, shortened: (§1)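 Trachea rings (3-4 mm) from female Wistar rats were held in a 10 ml organ bath under the same conditions as the aorta and contracted with 30 mM KCl. Compound in DMSO was added cumulatively. EC50 was derived by non-linear regression; Emax is % relaxation at 100 µM.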

[4] = system: Trachea; experiment: Tracheorelaxant activity in Wistar rat trachea tonus assessed as reduction in 30 mM KCl-induced contraction after 15 mins; type: functional, tissue-based; conditions: 0.25 h
Procedure, shortened: as §1

[5] = system: Trachea/thoracic aorta; experiment: Ratio of EC50 for Wistar rat trachea tonus to EC50 for Wistar rat endothelium-denuded thoracic aorta ring; type: functional; conditions: in the assay text read “endothelium-intact” for “endothelium-denuded”
Procedure, shortened: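 Ratio of trachea EC50 to aorta EC50, both measured against 30 mM KCl contraction in female Wistar rat rings, with cumulative compound addition in DMSO and EC50 from non-linear regression.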

| Structure (SMILES) | EC50 [2] | EC50 [4] | Emax [1] | Emax [3] | Ratio EC50 [5] |
| --- | --- | --- | --- | --- | --- |
| CC(NC(=O)NS(=O)(=O)c1ccccc1)c1ccccc1OCc1ccccc1 (racemic) | > 200 µM |  | 59% |  |  |
| COc1ccc(F)cc1C(C)NC(=O)NS(=O)(=O)c1ccc(Cl)cc1 (racemic) | > 300 µM |  | 54.7% |  |  |
| CC(NC(=O)NS(=O)(=O)c1ccccc1)c1cc(Br)ccc1OCc1ccccc1 (racemic) | 130 µM |  | 92.3% |  |  |
| COc1ccc(OC)c(CNC(=O)NS(=O)(=O)c2ccccc2)c1 | > 300 µM |  | -20.3% |  |  |
| COc1ccc(OC)c(CNC(=O)N(C)S(=O)(=O)c2ccccc2)c1 | 21.3 µM | 18.5 µM | 100% | 150% | 0.9 |
| CCOc1ccc(F)cc1C(C)NC(=O)NS(=O)(=O)c1ccccc1 (racemic) | > 300 µM |  | 46.4% |  |  |
| CCOc1ccc(Br)cc1C(C)NC(=O)NS(=O)(=O)c1ccc(Cl)cc1 (racemic) | 171 µM |  | 77.6% |  |  |
| COc1ccc(F)cc1C(C)NC(=O)NS(=O)(=O)c1ccccc1 (racemic) | > 300 µM |  | 1.2% |  |  |
| CC(C)Oc1ccc(Br)cc1C(C)NC(=O)N(C)S(=O)(=O)c1ccc(Cl)cc1 (racemic) | 43.2 µM |  | 93.7% |  |  |
| CCOc1ccc(Br)cc1C(C)NC(=O)NS(=O)(=O)c1ccccc1 (racemic) | > 300 µM |  | 35.9% |  |  |
| CC(C)Oc1ccc(Br)cc1C(C)NC(=O)NS(=O)(=O)c1ccccc1 (racemic) | 143 µM |  | 73.2% |  |  |
| CC(NC(=O)N(C)S(=O)(=O)c1ccc(Cl)cc1)c1ccccc1OCc1ccccc1 (racemic) | 38.4 µM |  | 91.1% |  |  |
| Cc1ccc(S(=O)(=O)NC(=O)NC(C)c2cc(C)ccc2OCc2ccccc2)cc1 (racemic) | 91.9 µM |  | 106% |  |  |
| COc1ccc(Cl)cc1C(C)NC(=O)N(C)S(=O)(=O)c1ccc(Cl)cc1 (racemic) | 20 µM |  | 103% |  |  |
| Cc1ccc(S(=O)(=O)N(C)C(=O)NC(C)c2ccccc2OCc2ccccc2)cc1 (racemic) | 31 µM |  | 93.2% |  |  |
| CC(C)Oc1ccc(Br)cc1C(C)NC(=O)NS(=O)(=O)c1ccc(Cl)cc1 (racemic) | 122 µM |  | 100% |  |  |
| COc1ccc(Br)cc1C(C)NC(=O)NS(=O)(=O)c1ccc(Cl)cc1 (racemic) | 80.9 µM |  | 82.6% |  |  |
| COc1ccc(Br)cc1C(C)NC(=O)NS(=O)(=O)c1ccc(C)cc1 (racemic) | > 300 µM |  | 67.6% |  |  |
| CCOc1ccc(Cl)cc1C(C)NC(=O)NS(=O)(=O)c1ccc(Cl)cc1 (racemic) | 281 µM |  | 69.7% |  |  |
| Cc1ccc(OCc2ccccc2)c(C(C)NC(=O)N(C)S(=O)(=O)c2ccccc2)c1 (centres undefined) | 68.2 µM |  | 86.1% |  |  |

| Structure (SMILES) | EC50 [2] | EC50 [4] | Emax [1] | Emax [3] | Ratio EC50 [5] |
| --- | --- | --- | --- | --- | --- |
| Cc1ccc(S(=O)(=O)N(C)C(=O)NC(C)c2cc(Br)ccc2OCc2ccccc2)cc1 (racemic) | 67.1 µM |  | 47.9% |  |  |
| Cc1ccc(S(=O)(=O)NC(=O)NC(C)c2cc(Br)ccc2OC(C)C)cc1 (centres undefined) | 61.8 µM |  | 93.2% |  |  |
| CC(NC(=O)N(C)S(=O)(=O)c1ccccc1)c1cc(Br)ccc1OCc1ccccc1 (racemic) | 60.3 µM |  | 56.8% |  |  |
| CCOc1ccc(Cl)cc1C(C)NC(=O)NS(=O)(=O)c1ccccc1 (centres undefined) | > 300 µM |  | 15.8% |  |  |
| COc1ccc(OC)c(CNC(=O)NS(=O)(=O)c2ccc(C)cc2)c1 | > 300 µM |  | -14.5% |  |  |
| COc1ccc(Cl)cc1C(C)NC(=O)NS(=O)(=O)c1ccccc1 (racemic) | > 300 µM |  | 16.4% |  |  |
| COc1ccc(OC)c(CNC(=O)N(C)S(=O)(=O)c2ccc(Cl)cc2)c1 | 18.2 µM |  | 93.6% |  |  |
| CC(C)Oc1ccc(Br)cc1C(C)NC(=O)N(C)S(=O)(=O)c1ccccc1 (racemic) | 32.1 µM |  | 81.5% |  |  |
| COc1ccc(Br)cc1C(C)NC(=O)NS(=O)(=O)c1ccccc1 (racemic) | > 300 µM |  | 45.5% |  |  |
| COc1ccc(OC)c(CNC(=O)NS(=O)(=O)c2ccc(Cl)cc2)c1 | > 300 µM |  | -28% |  |  |
| CC(NC(=O)N(C)S(=O)(=O)c1ccccc1)c1ccccc1OCc1ccccc1 (racemic) | 21.7 µM |  | 92.3% |  |  |
| CC(NC(=O)N(C)S(=O)(=O)c1ccc(Cl)cc1)c1cc(Br)ccc1OCc1ccccc1 (centres undefined) | 146 µM |  | 97.3% |  |  |
| COc1ccc(Cl)cc1C(C)NC(=O)NS(=O)(=O)c1ccc(Cl)cc1 (racemic) | > 300 µM |  | 40.9% |  |  |
| Cc1ccc(OCc2ccccc2)c(C(C)NC(=O)N(C)S(=O)(=O)c2ccc(Cl)cc2)c1 (racemic) | 142 µM |  | 76.9% |  |  |
| Cc1ccc(S(=O)(=O)NC(=O)NC(C)c2cc(Br)ccc2OCc2ccccc2)cc1 (racemic) | 138 µM |  | 92.5% |  |  |
| Cc1ccc(OCc2ccccc2)c(C(C)NC(=O)NS(=O)(=O)c2ccccc2)c1 (racemic) | > 200 µM |  | 90.7% |  |  |
| COc1ccc(OC)c(CNC(=O)N(C)S(=O)(=O)c2ccc(C)cc2)c1 | 20.9 µM |  | 92.7% |  |  |
| COc1ccc(Cl)cc1C(C)NC(=O)NS(=O)(=O)c1ccc(C)cc1 (racemic) | > 300 µM |  | 36.6% |  |  |
| Cc1ccc(S(=O)(=O)NC(=O)NC(C)c2ccccc2OCc2ccccc2)cc1 (racemic) | > 200 µM |  | 84.7% |  |  |
| CC(NC(=O)NS(=O)(=O)c1ccc(Cl)cc1)c1ccccc1OCc1ccccc1 (racemic) | 157 µM |  | 103% |  |  |

The next lines start with results.

| EC50 [2] | EC50 [4] | Structure (SMILES) | Emax [1] | Emax [3] | Ratio EC50 [5] |
| --- | --- | --- | --- | --- | --- |
| 7.8 µM |  | CCOc1ccc(F)cc1C(C)NC(=O)N(C)S(=O)(=O)c1ccc(C)cc1 (racemic) | 104% |  |  |
| > 300 µM |  | CCOc1ccc(Br)cc1C(C)NC(=O)NS(=O)(=O)c1ccc(C)cc1 (racemic) | 62.2% |  |  |
| 11.7 µM |  | COc1ccc(F)cc1C(C)NC(=O)N(C)S(=O)(=O)c1ccc(C)cc1 (racemic) | 106% |  |  |
| 24.5 µM |  | CCOc1ccc(F)cc1C(C)NC(=O)N(C)S(=O)(=O)c1ccc(Cl)cc1 (racemic) | 101% |  |  |
| 181 µM |  | Cc1ccc(S(=O)(=O)N(C)C(=O)NC(C)c2cc(C)ccc2OCc2ccccc2)cc1 (racemic) | 82.9% |  |  |
| > 300 µM |  | CCOc1ccc(Cl)cc1C(C)NC(=O)NS(=O)(=O)c1ccc(C)cc1 (racemic) | 45.5% |  |  |
| > 300 µM |  | CCOc1ccc(F)cc1C(C)NC(=O)NS(=O)(=O)c1ccc(Cl)cc1 (racemic) | 52.7% |  |  |
| 34.7 µM |  | Cc1ccc(S(=O)(=O)N(C)C(=O)NC(C)c2cc(Br)ccc2OC(C)C)cc1 (racemic) | 102% |  |  |
| 11.5 µM |  | CCOc1ccc(F)cc1C(C)NC(=O)N(C)S(=O)(=O)c1ccccc1 (racemic) | 106% |  |  |
| 10 µM |  | COc1ccc(F)cc1C(C)NC(=O)N(C)S(=O)(=O)c1ccccc1 (racemic) | 109% |  |  |
| 14.6 µM |  | CCOc1ccc(Cl)cc1C(C)NC(=O)N(C)S(=O)(=O)c1ccc(Cl)cc1 (racemic) | 105% |  |  |
| 12.2 µM |  | CCOc1ccc(Cl)cc1C(C)NC(=O)N(C)S(=O)(=O)c1ccc(C)cc1 (racemic) | 106% |  |  |
| > 300 µM |  | COc1ccc(F)cc1C(C)NC(=O)NS(=O)(=O)c1ccc(C)cc1 (racemic) | -4.5% |  |  |
| 12.6 µM |  | COc1ccc(F)cc1C(C)NC(=O)N(C)S(=O)(=O)c1ccc(Cl)cc1 (racemic) | 101% |  |  |
| 55.7 µM |  | CCOc1ccc(Br)cc1C(C)NC(=O)N(C)S(=O)(=O)c1ccc(Cl)cc1 (racemic) | 71% |  |  |
| > 300 µM |  | CCOc1ccc(F)cc1C(C)NC(=O)NS(=O)(=O)c1ccc(C)cc1 (racemic) | 26.2% |  |  |
| 28.6 µM |  | CCOc1ccc(Br)cc1C(C)NC(=O)N(C)S(=O)(=O)c1ccc(C)cc1 (racemic) | 90.8% |  |  |
| 13.8 µM |  | COc1ccc(Cl)cc1C(C)NC(=O)N(C)S(=O)(=O)c1ccc(C)cc1 (racemic) | 107% |  |  |
